Screening data deposited in PubChem by The Scripps Research Institute Molecular Screening Center.
CHO-K1 Ca antag – nonselective inhibitor or artifact in parental CHO-K1 cells. inhibition, % at 3 µM. ATP-induced calcium, Fluo-8 fluorescence. 0.6% of 360,000 active;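 active means inhibition above a per-plate cutoff, the plate's mean sample inhibition plus 3 SD, cut at about 24% in these data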;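 further: 0% = DMSO plus EC80 ATP and 100% = DMSO alone without ATP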
OX1R antag-1 – human HCRTR1 antagonism. 0.43% of 330,000 active. CHO/OX1R cells, Fluo-8 calcium fluorescence, orexin A. O43613. inhibition, % at 5 µM. AID 434989;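 active means inhibition above its plate's threshold, mean inhibition of all tested compounds on the plate plus 3 SD, cut at about 37% in these data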;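 further: 0% = orexin A challenge wells and 100% = SB-334867-A antagonist wells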
Target sequence (O43613 whole entry, looked up): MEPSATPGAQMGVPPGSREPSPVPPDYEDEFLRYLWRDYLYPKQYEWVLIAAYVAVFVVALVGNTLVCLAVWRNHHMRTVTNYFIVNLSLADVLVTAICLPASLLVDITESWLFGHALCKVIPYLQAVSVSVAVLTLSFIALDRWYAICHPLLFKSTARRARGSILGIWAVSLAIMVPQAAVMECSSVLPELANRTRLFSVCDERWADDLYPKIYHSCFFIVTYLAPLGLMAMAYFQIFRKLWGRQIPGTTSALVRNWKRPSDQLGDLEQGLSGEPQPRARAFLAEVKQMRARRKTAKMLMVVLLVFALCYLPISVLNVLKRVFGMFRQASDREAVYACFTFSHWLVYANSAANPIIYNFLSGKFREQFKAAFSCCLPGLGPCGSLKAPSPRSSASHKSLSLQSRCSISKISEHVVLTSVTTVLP
M1 PAM parental – M1 PAM counterscreen hit in parental CHO-K1 cells. AID 602247. activation, % at 3 µM. 0.02% of 360,000 active. ATP EC20, Fluo-8 calcium fluorescence; 0% at ATP EC20, 100% at ATP max;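 active means activation above the run cutoff, the mean activation of all test compounds plus 3 SD, cut at about 40% in these data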;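 further: peak over basal fluorescence ratio in a 140 s read after ATP addition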
OX1R antag-2 – OX1R (human) antagonism. OX1R-expressing cells, FRET antagonist read-out. O43613. 1.8% of 330,000 active. inhibition, % at 6.6 µM; in the data active means inhibition mostly above about 38%, no sharp cut-off; inactive means mostly below about 40%;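 further: 0% = agonist challenge alone and 100% = reference antagonist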
CHO parental Ca – counter-screen for OX1R antagonists: effect in parental CHO cells; 0.63% of 330,000 active; parental CHO-K1, ATP-induced calcium, Fluo-8 fluorescence; inhibition, % at 5.6 µM; AID 463079;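 active means inhibition above that plate's mean sample inhibition plus 3 SD, cut at about 26% in these data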;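 further: 0% = ATP-challenged DMSO wells and 100% = DMSO wells without ATP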
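Assay system – parental CHO cells · Reagent – ATP stimulus · Detection – intracellular calcium via Fluo-8 no-wash fluorescent dye · Evaluation – percent inhibition of ATP-evoked calcium rise, normalized to controls · Controls – ATP wells versus no-ATP DMSO wells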
CHO-K1 Ca ag – nonselective activator or artifact in parental CHO-K1 cells; Fluo-8 calcium fluorescence; scaled to maximal ATP response, vehicle zero; 0.48% of 360,000 active; activation, % at 3 µM; in the data active means activation above about 15%;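 further: untransfected CHO-K1 host cells lacking M1 receptor as counterscreen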
OX1R Ca confirm – OX1R (human) antagonism, confirmed. 38% of 1,100 active. CHO/OX1R cells, orexin A calcium Fluo-8 fluorescence. inhibition, % at 5 µM. shares compounds with OX1R antag-1; in the data active means inhibition above about 29%;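 further: 0% = agonist challenge alone and 100% = reference antagonist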
CHO Ca counter – counter-screen: parental CHO calcium response change, triplicate; shares compounds with OX1R antag-1; parental CHO-K1, ATP-induced calcium, Fluo-8 fluorescence; inhibition, % at 5.6 µM; 9.3% of 1,100 active; AID 492965;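 active means inhibition above a per-plate limit, the mean inhibition of that plate's test compounds plus 3 SD, cut at about 25% in these data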;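 further: 0% = ATP challenge with DMSO and 100% = DMSO without ATP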
* hit, by the source's call; . = not tested or not shown. Hits are enriched below; roughly 2.9% of the tested compounds scored in any of these assays.

SMILES	CHO-K1 Ca antag	OX1R antag-1	M1 PAM parental	OX1R antag-2	CHO parental Ca	CHO-K1 Ca ag	OX1R Ca confirm	CHO Ca counter
CC(Sc1nc(-c2ccccc2)cc(C(F)(F)F)n1)C(=O)N1CCCC1 (stereo not drawn)	4	-13	8	7	-11	0	.	.
CCC(=O)N(C1=C(NC(C)C)C(=O)c2ccccc2C1=O)C(C)C	1	2	-4	44	-5	0	.	.
COc1ccc(OCc2n(CC(=O)OC3CC(C)CCC3C(C)C)c3ccccc3[n+]2C)cc1 (stereo not drawn)	8	40*	7	8	22	2	47*	1
CCN(CC)S(=O)(=O)c1ccc(N2CCN(C)CC2)c(NC(=O)c2cc(=O)c3ccccc3o2)c1	-10	-27	-19	5	-21	1	.	.
Cc1c(C(=O)Nc2ccc(S(=O)(=O)N(C)C3CCN(C)CC3)cc2)oc2c(Cl)cccc12	-2	43*	-1	7	10	3	0	0
COc1cc(CNC(C)c2ccccc2)cc(Br)c1OCc1ccccc1 (stereo not drawn)	-7	46*	20	-2	-3	4	22	-3
CC(=O)Nc1ccc(-c2ccnc3c2CC(C)(C(=O)NCc2ccc(N4CCN(C)CC4)cc2)O3)cc1 (stereo not drawn)	-17	.	13	.	.	1	.	.
COc1cc(CN2CC(=O)N(c3ccccc3Cl)C2=S)cc(OC)c1OC	13	39	-3	39	1	19*	68*	1
O=C(CCCOc1ccccc1)Nc1cccc([N+](=O)[O-])c1	8	40	-8	31	12	3	7	0
Cc1ncsc1CCOC(=O)c1ccc(N2CCOCC2)c([N+](=O)[O-])c1	-9	34	5	53	18	3	13	21
Brc1cc2c(cc1Br)OCCOCCOCCOCCO2	0	-39	9	22	-14	1	.	.
Cc1nn(-c2ccccc2)c(C)c1/C=N/NC(=O)c1cc(-c2cccs2)[nH]n1	14	41	-4	51	-15	3	65*	-11
COc1ccc2c(COC(=O)c3cccc(S(=O)(=O)NCC(C)C)c3)cc(=O)oc2c1	20	46*	-12	34	15	17*	42*	5
CCc1nc2ccccc2n1CC(=O)OCC(=O)N(CC(C)C)c1c(N)n(Cc2ccccc2)c(=O)[nH]c1=O	-9	-12	1	18	2	2	.	.
CCC/C=C/c1ccc(CN2C(C)C(=O)N(Cc3cn(CCC4OCCO4)nn3)CCS2(=O)=O)cc1 (stereo not drawn)	-9	.	0	.	.	1	.	.
CSc1cccc(NC(=O)CN(c2cc(C)ccc2C)S(C)(=O)=O)c1	-6	26	20	19	1	3	2	-15
CC(C(=O)Nc1ccc2c(c1)OCO2)c1ccc([N+](=O)[O-])cc1 (stereo not drawn)	-1	-14	10	9	6	7	.	.
Cc1ccc(NC(=O)/C=C/c2ccc(S(=O)(=O)N3CCOCC3)cc2)cc1S(=O)(=O)N(C)C	-5	.	1	.	.	12	.	.
Fc1ccc(NC(=S)Nc2ccc(F)c(Cl)c2)cc1Cl	28*	34	3	36	24	10	37*	61*
Clc1cccc(-c2nnc(SC/C=C/c3ccccc3)n2Cc2ccco2)c1	-11	49*	16	12	19	2	13	-3
COCCNC(=O)C1(C)CCN(C(=O)/C=C/c2ccccc2)C1 (stereo not drawn)	-17	.	9	.	.	0	.	.
O=C(NCCCc1ccccc1)[C@@H]1Cc2ccccc2CN1	-13	-20	-1	-14	-31	1	.	.
CN(c1ccccc1)S(=O)(=O)c1cccc(NC(=O)Cc2n[nH]c(=O)c3ccccc23)c1	-10	36	4	5	-8	7	5	-6
COc1ccc(N(CC(=O)Nc2cccc(N(C)S(C)(=O)=O)c2)S(=O)(=O)c2ccccc2)cc1Cl	0	59*	3	68	-6	4	56*	-3
CC(C)C(NC(=O)Cc1ccccc1)C(=O)N1CCN(c2cccc(Cl)c2)CC1 (stereo not drawn)	-6	41*	-11	22	5	14	21	19
SMILES	CHO-K1 Ca antag	OX1R antag-1	M1 PAM parental	OX1R antag-2	CHO parental Ca	CHO-K1 Ca ag	OX1R Ca confirm	CHO Ca counter
C=CC(C)(C)O[C@@H]1O[C@H](CO)[C@@H](O)[C@H](O)[C@H]1O	-17	-4	13	10	-2	0	.	.
CC(C(=O)Nc1ccccc1)c1ccc(-c2ccccc2)c(F)c1 (stereo not drawn)	0	40*	-5	31	13	3	13	23
COC(=O)CSc1nnc(-c2ccc(S(=O)(=O)NCc3cccs3)cc2)o1	2	6	1	0	-1	2	.	.
O=c1cc(-c2ccccc2)oc2cc(O)ccc12	-3	.	5	.	.	1	.	.
CC(C)N(Cc1cc2ccccc2[nH]c1=O)C(=O)c1cccc([N+](=O)[O-])c1	-2	-6	-10	52	-25	0	.	.
Cc1cc(C)n(-c2nc(-c3cccc(Cl)c3)cs2)n1	-4	41*	3	47	-26	0	6	-17
CCc1nc2ccc(C(=O)Nc3ccc(OC)c(OC)c3)cn2c1N(C)CCC(C)C	-14	.	29	.	.	2	.	.
O=C(CSc1nnc2ccc(-c3ccc(F)cc3)nn12)N1CCOCC1	-8	-15	10	28	-18	0	.	.
O=C(Nc1ccccc1)c1cc(S(=O)(=O)Nc2cccnc2)ccc1Cl	17	-9	-20	27	-8	0	.	.
CCOC(=O)c1ccc(NCCOC)c([N+](=O)[O-])c1	1	-7	15	51	2	0	.	.
O=C(Cc1ccccc1)n1nc(-c2ccco2)nc1SCc1ccccc1	8	40*	17	8	-4	0	5	-1
CC(C)N(CCc1ccncc1)C(=S)Nc1ccc(F)c(Cl)c1	3	31	5	1	9	9	7	-2
Cn1cccc1C(=O)NCc1ccccn1	13	.	-19	.	.	0	.	.
CC1CCC/C(=N\NC(=S)NCc2ccccc2)C1 (stereo not drawn)	-7	-18	13	15	-10	0	.	.
Cc1ccccc1-c1nnn(Cc2cccc(S(=O)(=O)N3CCOCC3)c2)n1	8	44*	-5	10	5	15*	44*	16
O=C(CCCOc1ccccc1)Nc1ccc(Cl)c(S(=O)(=O)N2CCOCC2)c1	2	38	-4	23	2	3	6	4
